# G6PDH counter = L. mesenteroides G6PDH inhibitors, counter-screen for G6PDH-coupled screening assays, biochemical, Leuconostoc mesenteroides enzyme | glucose-6-phosphate dehydrogenase [Leuconostoc mesenteroides] | Purified L. mesenteroides G6PDH, diaphorase/resazurin coupled fluorescence, 45 min | inhibition, % at 5 µM | 200,000 tested, 0.12% active; in the data active = inhibition above about 50%
# TNAP act hi DEA = TNAP activators at high phosphate acceptor level, primary screen, biochemical, luminescence, uHTS; Alkaline phosphatase, tissue-nonspecific isozyme (Homo sapiens), P05186; activation factor at 20 µM; 200,000 tested, under 10 active; purified TNAP, CDP-star luminescence, 1 M DEA, 30 min; stronger effect = higher value; 0 = EDTA background, 1 = DMSO-only activity;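 active = activation factor at least 2 at 20 µM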
# Target sequence (P05186 whole entry, looked up): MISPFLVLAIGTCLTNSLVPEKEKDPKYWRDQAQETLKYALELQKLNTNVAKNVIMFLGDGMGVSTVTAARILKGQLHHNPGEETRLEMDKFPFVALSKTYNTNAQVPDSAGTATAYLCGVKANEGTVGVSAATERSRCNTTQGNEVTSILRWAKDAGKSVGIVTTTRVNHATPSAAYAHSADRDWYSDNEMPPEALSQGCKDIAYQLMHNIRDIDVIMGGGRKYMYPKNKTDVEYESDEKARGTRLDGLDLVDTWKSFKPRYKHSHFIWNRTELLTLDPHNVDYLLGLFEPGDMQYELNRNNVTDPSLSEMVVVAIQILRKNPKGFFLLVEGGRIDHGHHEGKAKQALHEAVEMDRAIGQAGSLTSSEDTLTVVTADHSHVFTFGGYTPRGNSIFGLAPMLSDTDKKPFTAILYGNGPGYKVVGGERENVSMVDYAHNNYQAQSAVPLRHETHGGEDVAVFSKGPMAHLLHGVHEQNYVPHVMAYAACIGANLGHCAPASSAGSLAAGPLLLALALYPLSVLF
#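 Control set: EDTA negative control, DMSO positive control / Assay system: human TNAP / Quantity: TNAP 1/800 final / Evaluation: TNAP activation factor scaled between EDTA and DMSO control wells / Measured by: luminescent substrate turnover signal / Compound dosing: one dose, 20 µM / Times: 30 min enzyme reaction at room temperature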
# Redox H2O2 prof = compounds producing H2O2 with reducing agent – biochemical, NIH compound library profiling, artefact control for MLSCN library redox annotation, primary screen | DTT-dependent redox cycling H2O2, phenol red/HRP absorbance; 100% = 100 µM peroxide control, 0% = buffer | 200,000 tested, 0.03% active | activation, % at 10 µM;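 active = activation of at least 50% relative to the plate's high and low controls in the primary single-dose screen; inactive = activation below 50%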;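 also: compound incubated with DTT at 0.8 mM final as the reducing agent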
# p97 inhibitor = inhibitors of human p97 ATPase, primary screen, biochemical. recombinant p97 ATPase, Kinase-Glo ATP luminescence, 3 h. inhibition, % at 8 µM. 220,000 tested, 0.42% active. Transitional endoplasmic reticulum ATPase (Homo sapiens), P55072; in the data active = inhibition above about 15%;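 also: 0% = DMSO vehicle and 100% = wells lacking enzyme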
# TNAP inh noacc = human TNAP enzyme inhibitors, primary screen, biochemical, luminescent, no phosphate acceptor, uHTS; Alkaline phosphatase, tissue-nonspecific isozyme (Homo sapiens), P05186; purified TNAP, CDP-star luminescence, 30 min; inhibition, % at 20 µM; 200,000 tested, 0.26% active;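 active = tissue-nonspecific alkaline phosphatase inhibition above about 50% at 20 µM in the single-dose screen, limit read from the data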;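 also: 0% = DMSO negative control and 100% = EDTA positive control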
# TNAP inh hi DEA = human TNAP enzyme inhibitors, primary screen, biochemical, luminescent, high phosphate acceptor level, uHTS; purified TNAP, CDP-star luminescence, 1 M DEA; Alkaline phosphatase, tissue-nonspecific isozyme (Homo sapiens), P05186; inhibition, % at 20 µM; AID 1135, 2008; 200,000 tested, 0.03% active;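 active = over 50% inhibition of tissue-nonspecific alkaline phosphatase at 20 µM in the single-dose screen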;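 also: plate controls were DMSO wells for no effect and EDTA-quenched wells as full inhibition for full effect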
# p97 confirm = p97 ATPase inhibitors, retest, confirmation, biochemical; inhibition, % at 8 µM; 760 tested, 44% active; shares compounds with p97 inhibitor; recombinant p97 ATPase, Kinase-Glo ATP luminescence;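 active = percent inhibition of p97 ATPase above a set limit, the primary screen's mean plus 3 SD, cut at about 15% in these data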;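 also: 0% = DMSO wells and 100% = wells lacking p97 protein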
# Numbers without * were called inactive; . = not tested or not shown. Hits are enriched below; roughly 0.79% of the tested compounds scored in any of these assays.
SMILES,G6PDH counter,TNAP act hi DEA,Redox H2O2 prof,p97 inhibitor,TNAP inh noacc,TNAP inh hi DEA,p97 confirm
CCN1C(=O)C(=Cc2ccc(N3CCOCC3)o2)C(=O)N(CC)C1=S,.,.,.,1,.,.,.
N#CCP(=S)(c1ccccc1)c1ccccc1,3,1,0,1,-7,-2,.
COc1ccc(Cn2c(N)c(C(=O)NCc3ccco3)c3nc4ccccc4nc32)cc1OC,7,1,2,32*,-11,-2,7
COCCNC(=O)c1c(NC(=O)c2ccc(Br)o2)n(Cc2ccccc2)c2nc3ccccc3nc12,5,0.9,0,8,8,7,.
CN1CCc2nc(SCc3cccc(Br)c3)c(C#N)cc2C1,.,.,.,3,.,.,.
CC1(C)CC(N(CCc2ccccc2)Cc2ccccc2)CCO1 (stereo unspecified),.,.,.,-8,.,.,.
CCOc1ccc(-n2c(CC)nc3ccccc3c2=O)cc1,-17,1.1,-3,3,-7,-5,.
CCCCNC(=O)c1c(N)n(CCCOC)c2nc3ccccc3nc12,41,1,-3,22*,-8,-3,-2
CCOC(=O)c1c(NS(=O)(=O)c2ccccc2)n(CCCOC)c2nc3ccccc3nc12,43,0.9,0,45*,-18,10,17*
C[C@]12CC[C@@H]3c4ccc(O)c(O)c4CC[C@H]3[C@@H]1CC[C@@H]2O,34,1,.,23*,12,0,5
CC1=[N+]([O-])C2(N)CCc3nonc3C2(O)C1 (stereo unspecified),9,1,0,2,-7,0,.
CCCSc1nc(O)c(CC)c(=O)n1C(C)CC (stereo unspecified),-5,1,0,0,-12,-4,.
c1ccc2c(c1)Sc1ccccc1N2CC1CN2CCC1CC2 (stereo unspecified),.,.,.,18*,.,.,15*
O=C(O)CC1OCC=C2CN3CCC45C6=CC(=O)C(=O)C([N+](=O)[O-])=C6NC4C1C2CC35 (stereo unspecified),.,.,.,38*,.,.,37*
COCCCNC(=O)c1c(NC(=O)c2ccco2)n(Cc2ccccc2)c2nc3ccccc3nc12,9,1,-1,24*,-1,-3,4
Clc1ccccc1CNC1CN2CCC1CC2 (stereo unspecified),5,1.1,1,6,-5,-8,.
CN1C(=O)C(=Cc2ccc(N3CCOCC3)o2)C(=O)N(C)C1=S,4,0.7,9,19*,31,28,-2
N#CC(C#N)=NNc1ccc(S(N)(=O)=O)cc1,.,.,.,23*,.,.,25*
O=C(O)c1sc2cc(Cl)ccc2c1Cl,.,.,.,10,.,.,.

# Source: PubChem (several laboratories)
